Measurements from ChEMBL document CHEMBL3124843, “Synthesis, cytostatic, antimicrobial, and anti-HCV activity of 6-substituted 7-(het)aryl-7-deazapurine ribonucleosides” (J Med Chem, 2014).
pEC50, pIC50: −log10 of the molar value. Activity calls are given as the source filed them. The rule behind the calls is not given here.

How the values were obtained:
CCRF-CEM [1] = test: Inhibition of RNA synthesis in human CCRF-CEM cells assessed as BrU-positive cells at IC50 after 24 hrs by propidium iodide staining-based flow cytometric analysis (reference value: 43.3%); assay type: functional; parameters: scale not given: the % may be the effect or the level left
CCRF-CEM [2] = test: Cell cycle arrest in human CCRF-CEM cells assessed as accumulation at sub-G1 phase at IC50 after 24 hrs by propidium iodide staining-based flow cytometric analysis (reference value: 9.6%); assay type: functional
[3] = Cytotoxicity against human HuH7 cells infected with Hepatitis C virus subtype 2a; assay type: cell-based, Huh-7
Hepatitis C virus [4] = test: Antiviral activity against Hepatitis C virus subtype 2a infected in human HuH7 cells; assay type: functional, organism-based, Hepacivirus hominis; settings: genotype 2a, Huh-7
[5] = Cytotoxicity against human HuH7 cells infected with Hepatitis C virus subtype 1b; assay type: cell-based, Huh-7
Hepatitis C virus [6] = test: Antiviral activity against Hepatitis C virus subtype 1b infected in human HuH7 cells; assay type: functional, organism-based, Hepacivirus hominis; settings: genotype 1b, Huh-7
Candida tropicalis = test: Antifungal activity against Candida tropicalis after 48 hrs; assay type: functional, organism-based
Pichia kudriavzevii = test: Antifungal activity against Candida crusei after 48 hrs; assay type: functional, organism-based
Candida parapsilosis = test: Antifungal activity against Candida parapsilosis after 48 hrs; assay type: functional, organism-based
Candida albicans = test: Antifungal activity against Candida albicans after 48 hrs; assay type: functional, organism-based
Pseudomonas aeruginosa [7] = test: Antibacterial activity against multi-resistant Pseudomonas aeruginosa A/16575 after 24 hrs; assay type: functional, organism-based
Escherichia coli [8] = test: Antibacterial activity against multi-resistant Escherichia coli C/16702 after 24 hrs; assay type: functional, organism-based
[9] = system: Staphylococcus haemolyticus; test: Antibacterial activity against methicillin-resistant Staphylococcus haemolyticus A/16568 after 24 hrs; assay type: functional, organism-based
Staphylococcus aureus [10] = test: Antibacterial activity against methicillin-resistant Staphylococcus aureus MRSA 4591 after 24 hrs; assay type: functional, organism-based
Pseudomonas aeruginosa [11] = test: Antibacterial activity against Pseudomonas aeruginosa CCM 3955 after 24 hrs; assay type: functional, organism-based
Escherichia coli [12] = test: Antibacterial activity against Escherichia coli CCM 3954 after 24 hrs; assay type: functional, organism-based
Staphylococcus aureus [13] = test: Antibacterial activity against Staphylococcus aureus CCM 3953 after 24 hrs; assay type: functional, organism-based
Enterococcus faecalis = test: Antibacterial activity against Enterococcus faecalis CCM 4224 after 24 hrs; assay type: functional, organism-based
[14] = Antiproliferative activity against human HeLaS3 cells after 72 hrs by XTT assay; assay type: functional, cell-based; settings: HeLa S3, 72 h
Outline: (§1)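 Antiproliferative test on HL-60 promyelocytic leukemia and HeLa S3 cervical carcinoma cells growing in liquid suspension.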

HL-60 = test: Antiproliferative activity against human HL60 cells after 72 hrs by XTT assay; assay type: functional, cell-based; settings: HL-60, 72 h; outline: as §1
HepG2 = test: Antiproliferative activity against human HepG2 cells after 72 hrs by XTT assay; assay type: functional, cell-based; settings: HepG2, 72 h
MRC5 = test: Cytostatic activity against human MRC5 cells after 72 hrs by MTT assay; assay type: ADME, cell-based; settings: MRC5, 72 h
Outline: (§2)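 IC50 is the concentration that cuts cell growth by 50%, read by quantitative metabolic MTT staining after a 3-day treatment. The resistant sublines were made by raising the concentration of the cytotoxic drug step by step. CEM-DNR-bulk (daunorubicin-selected) stably overexpresses mrp-1. K562-TAX (paclitaxel-selected) expresses only mdr-1. HCT116p53−/− carries null p53 alleles. BJ and MRC-5 are nonmalignant fibroblasts.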

BJ = test: Cytostatic activity against human BJ cells after 72 hrs by MTT assay; assay type: ADME, cell-based; outline: as §2
HCT-116 [15] = test: Cytostatic activity against p53-deficient human HCT116 cells after 72 hrs by MTT assay; assay type: functional, cell-based; settings: HCT-116, 72 h; outline: as §2
HCT-116 [16] = test: Cytostatic activity against human HCT116 cells after 72 hrs by MTT assay; assay type: functional, cell-based; settings: HCT-116, 72 h; outline: as §2
A549 = test: Cytostatic activity against human A549 cells after 72 hrs by MTT assay; assay type: functional, cell-based; settings: A549, 72 h; outline: as §2
K562 [17] = test: Cytostatic activity against paclitaxel-resistant human K562 cells after 72 hrs by MTT assay; assay type: functional, cell-based; settings: K562, 72 h; outline: as §2
K562 [18] = test: Cytostatic activity against human K562 cells after 72 hrs by MTT assay; assay type: functional, cell-based; settings: K562, 72 h; outline: as §2
[19] = Cytostatic activity against human CEM-DNR-bulk cells after 72 hrs by MTT assay; assay type: functional, cell-based; outline: as §2
CCRF-CEM [20] = test: Cytostatic activity against human CCRF-CEM cells after 72 hrs by MTT assay; assay type: functional, cell-based; outline: as §2
CCRF-CEM [21] = test: Mitotic arrest in human CCRF-CEM cells assessed as pH3Ser10-positive cells at IC50 after 24 hrs by propidium iodide staining-based flow cytometric analysis (reference value: 1.4%); assay type: functional
CCRF-CEM [22] = test: Cell cycle arrest in human CCRF-CEM cells assessed as accumulation at G1 phase at IC50 after 24 hrs by propidium iodide staining-based flow cytometric analysis (reference value: 41%); assay type: functional

Compound | Activity (CCRF-CEM [1]) [%] | CC50 [3] [µM] | pEC50 (Hepatitis C virus [4]) | CC50 [5] [µM] | pEC50 (Hepatitis C virus [6]) | Activity (Candida tropicalis) | Activity (Pichia kudriavzevii) | Activity (Candida parapsilosis) | Activity (Candida albicans) | Activity (Pseudomonas aeruginosa [7]) | Activity (Escherichia coli [8]) | Activity [9] | Activity (Staphylococcus aureus [10]) | Activity (Pseudomonas aeruginosa [11]) | Activity (Escherichia coli [12]) | Activity (Staphylococcus aureus [13]) | Activity (Enterococcus faecalis) | pIC50 [14] | pIC50 (HL-60) | pIC50 (HepG2) | other results
COc1ncnc2c1c(I)cn2[C@@H]1O[C@H](CO)[C@@H](O)[C@H]1O | 0.2 | > 44 | < 4.36 | > 44 | < 4.36 | inactive | inactive | inactive | inactive | inactive | inactive | inactive | inactive | inactive | inactive | inactive | inactive | 4.84 | 5.64 | < 4.70 | Activity (CCRF-CEM [2]): 6%; pIC50 (MRC5): 4.20; pIC50 (BJ): 4.04; pIC50 (HCT-116 [15]): < 4.70; pIC50 (HCT-116 [16]): < 4.70; pIC50 (A549): < 4.70; pIC50 (K562 [17]): 4.83; pIC50 (K562 [18]): < 4.70; pIC50 [19]: < 4.70; pIC50 (CCRF-CEM [20]): 5.94; Activity (CCRF-CEM [21]): 0.9%
CN(C)c1ncnc2c1c(-c1ccco1)cn2[C@@H]1O[C@H](CO)[C@@H](O)[C@H]1O | 0.4 | > 44 | 5.87 | > 44 | 5.83 | inactive | inactive | inactive | inactive | inactive | inactive | inactive | inactive | inactive | inactive | inactive | inactive | 5.92 | 6.66 | < 4.82 | Activity (CCRF-CEM [22]): 31%; pIC50 (MRC5): < 4.00; pIC50 (BJ): < 4.00; pIC50 (HCT-116 [15]): 6.49; pIC50 (HCT-116 [16]): 6.60; pIC50 (A549): 5.34; pIC50 (K562 [17]): 5.89; pIC50 (K562 [18]): 6.82; pIC50 [19]: 5.50; pIC50 (CCRF-CEM [20]): 5.54; Activity (CCRF-CEM [21]): 1.5%
COc1ncnc2c1c(-c1ccoc1)cn2[C@@H]1O[C@H](CO)[C@@H](O)[C@H]1O | 0.7 | > 44 | 5.08 | > 44 | 6.48 | inactive | inactive | inactive | inactive | inactive | inactive | inactive | inactive | inactive | inactive | inactive | inactive | 5.75 | 6.82 | 6.54 | Activity (CCRF-CEM [2]): 8.5%; pIC50 (MRC5): 4.53; pIC50 (BJ): 4.54; pIC50 (HCT-116 [15]): 6.89; pIC50 (HCT-116 [16]): 6.96; pIC50 (A549): 5.94; pIC50 (K562 [17]): 5.55; pIC50 (K562 [18]): 6.72; pIC50 [19]: < 4.70; pIC50 (CCRF-CEM [20]): 6.96; Activity (CCRF-CEM [21]): 1.6%
CN(C)c1ncnc2c1c(I)cn2[C@@H]1O[C@H](CO)[C@@H](O)[C@H]1O | 4.8 | > 44 | < 4.36 | > 44 | 6.16 | inactive | inactive | inactive | inactive | inactive | inactive | inactive | inactive | inactive | inactive | inactive | inactive | 6.72 | 7.30 | 4.86 | Activity (CCRF-CEM [2]): 9.4%; pIC50 (MRC5): 4.04; pIC50 (BJ): 4.34; pIC50 (HCT-116 [15]): 6.92; pIC50 (HCT-116 [16]): 7.05; pIC50 (A549): 6.47; pIC50 (K562 [17]): 7.30; pIC50 (K562 [18]): 7.15; pIC50 [19]: 7.00; pIC50 (CCRF-CEM [20]): 5.80; Activity (CCRF-CEM [21]): 1.3%
CN(C)c1ncnc2c1c(-c1ccsc1)cn2[C@@H]1O[C@H](CO)[C@@H](O)[C@H]1O | 0.7 | > 44 | < 4.36 | > 44 | 4.42 | inactive | inactive | inactive | inactive | inactive | inactive | inactive | inactive | inactive | inactive | inactive | inactive | < 4.82 | 5.72 | < 4.70 | Activity (CCRF-CEM [2]): 6.8%; pIC50 (MRC5): < 4.00; pIC50 (BJ): < 4.00; pIC50 (HCT-116 [15]): < 4.70; pIC50 (HCT-116 [16]): < 4.70; pIC50 (A549): < 4.70; pIC50 (K562 [17]): < 4.70; pIC50 (K562 [18]): 6.28; pIC50 [19]: < 4.70; pIC50 (CCRF-CEM [20]): 5.46; Activity (CCRF-CEM [21]): 0.7%
